ChEMBL document CHEMBL4177764 (J Med Chem, 2018)
Calls of active or inactive are those of the source. No cut-off for these calls is given here.

Legend:
NCI-H3122 = experiment: Antiproliferative activity against human NCI-H3122 cells after 72 hrs by CellTiter-Glo luminescent cell viability assay; assay type: functional, cell-based
KARPAS-299 = experiment: Antiproliferative activity against human KARPAS299 cells after 72 hrs by CellTiter-Glo luminescent cell viability assay; assay type: functional, cell-based
[1] = target: T1, ALK tyrosine kinase receptor (Homo sapiens, UniProt Q9UM73); experiment: Induction of ALK degradation in human KARPAS299 cells after 16 hrs by immunoblot method; assay type: cell-based
How it was run: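 H3122 and Karpas 299 cells were given a dose titration for 16 h. ALK and Aurora A were then read by immunoblot. DC50 was calculated from the titrations, two independent experiments.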
Target sequence in this assay (Q9UM73 whole entry): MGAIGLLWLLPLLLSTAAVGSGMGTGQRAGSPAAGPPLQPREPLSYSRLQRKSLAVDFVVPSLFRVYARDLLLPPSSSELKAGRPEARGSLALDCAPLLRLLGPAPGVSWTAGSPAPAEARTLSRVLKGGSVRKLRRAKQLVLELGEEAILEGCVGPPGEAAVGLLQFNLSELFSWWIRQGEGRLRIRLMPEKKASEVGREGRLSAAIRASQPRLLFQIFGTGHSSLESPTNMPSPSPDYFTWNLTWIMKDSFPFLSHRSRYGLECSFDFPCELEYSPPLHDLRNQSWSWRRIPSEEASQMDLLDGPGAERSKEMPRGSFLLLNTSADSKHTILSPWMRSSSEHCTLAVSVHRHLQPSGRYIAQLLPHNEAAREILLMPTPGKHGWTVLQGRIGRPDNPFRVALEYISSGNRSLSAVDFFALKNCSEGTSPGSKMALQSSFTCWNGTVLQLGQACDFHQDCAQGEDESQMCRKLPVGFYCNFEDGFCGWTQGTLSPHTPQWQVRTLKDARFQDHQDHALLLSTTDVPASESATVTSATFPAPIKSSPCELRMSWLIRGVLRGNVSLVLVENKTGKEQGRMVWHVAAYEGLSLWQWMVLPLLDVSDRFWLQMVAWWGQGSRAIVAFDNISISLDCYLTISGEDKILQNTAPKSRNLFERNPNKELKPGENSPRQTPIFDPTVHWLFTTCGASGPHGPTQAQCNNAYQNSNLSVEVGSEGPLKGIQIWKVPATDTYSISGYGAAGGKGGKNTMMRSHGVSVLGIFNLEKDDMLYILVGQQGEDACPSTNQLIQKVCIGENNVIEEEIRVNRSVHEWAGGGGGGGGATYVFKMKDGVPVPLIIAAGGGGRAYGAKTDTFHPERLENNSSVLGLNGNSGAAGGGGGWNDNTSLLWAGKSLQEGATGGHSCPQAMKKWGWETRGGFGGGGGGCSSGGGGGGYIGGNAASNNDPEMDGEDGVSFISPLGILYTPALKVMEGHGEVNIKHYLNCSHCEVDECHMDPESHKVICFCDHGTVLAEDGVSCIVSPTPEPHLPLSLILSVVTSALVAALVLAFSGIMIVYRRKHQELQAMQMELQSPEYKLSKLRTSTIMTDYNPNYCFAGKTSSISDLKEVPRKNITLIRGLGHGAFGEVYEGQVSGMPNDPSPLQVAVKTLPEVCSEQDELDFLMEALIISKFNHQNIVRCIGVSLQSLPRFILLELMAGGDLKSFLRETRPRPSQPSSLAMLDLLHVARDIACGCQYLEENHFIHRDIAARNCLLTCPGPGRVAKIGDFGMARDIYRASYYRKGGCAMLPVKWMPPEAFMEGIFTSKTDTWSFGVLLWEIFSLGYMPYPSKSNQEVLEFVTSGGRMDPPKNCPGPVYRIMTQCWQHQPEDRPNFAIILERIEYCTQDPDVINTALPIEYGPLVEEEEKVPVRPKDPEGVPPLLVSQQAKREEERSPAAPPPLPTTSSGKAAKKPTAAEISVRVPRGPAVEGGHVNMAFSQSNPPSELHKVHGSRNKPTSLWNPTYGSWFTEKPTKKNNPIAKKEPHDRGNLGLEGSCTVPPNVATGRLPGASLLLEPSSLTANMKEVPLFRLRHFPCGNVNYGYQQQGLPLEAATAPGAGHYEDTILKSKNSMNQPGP

[2] = target: T1, ALK tyrosine kinase receptor; experiment: Induction of ALK degradation in human NCI-H3122 cells at 250 nM after 4 hrs by immunoblot method; assay type: cell-based
Target sequence in this assay (Q9UM73 19-1620 limits assumed): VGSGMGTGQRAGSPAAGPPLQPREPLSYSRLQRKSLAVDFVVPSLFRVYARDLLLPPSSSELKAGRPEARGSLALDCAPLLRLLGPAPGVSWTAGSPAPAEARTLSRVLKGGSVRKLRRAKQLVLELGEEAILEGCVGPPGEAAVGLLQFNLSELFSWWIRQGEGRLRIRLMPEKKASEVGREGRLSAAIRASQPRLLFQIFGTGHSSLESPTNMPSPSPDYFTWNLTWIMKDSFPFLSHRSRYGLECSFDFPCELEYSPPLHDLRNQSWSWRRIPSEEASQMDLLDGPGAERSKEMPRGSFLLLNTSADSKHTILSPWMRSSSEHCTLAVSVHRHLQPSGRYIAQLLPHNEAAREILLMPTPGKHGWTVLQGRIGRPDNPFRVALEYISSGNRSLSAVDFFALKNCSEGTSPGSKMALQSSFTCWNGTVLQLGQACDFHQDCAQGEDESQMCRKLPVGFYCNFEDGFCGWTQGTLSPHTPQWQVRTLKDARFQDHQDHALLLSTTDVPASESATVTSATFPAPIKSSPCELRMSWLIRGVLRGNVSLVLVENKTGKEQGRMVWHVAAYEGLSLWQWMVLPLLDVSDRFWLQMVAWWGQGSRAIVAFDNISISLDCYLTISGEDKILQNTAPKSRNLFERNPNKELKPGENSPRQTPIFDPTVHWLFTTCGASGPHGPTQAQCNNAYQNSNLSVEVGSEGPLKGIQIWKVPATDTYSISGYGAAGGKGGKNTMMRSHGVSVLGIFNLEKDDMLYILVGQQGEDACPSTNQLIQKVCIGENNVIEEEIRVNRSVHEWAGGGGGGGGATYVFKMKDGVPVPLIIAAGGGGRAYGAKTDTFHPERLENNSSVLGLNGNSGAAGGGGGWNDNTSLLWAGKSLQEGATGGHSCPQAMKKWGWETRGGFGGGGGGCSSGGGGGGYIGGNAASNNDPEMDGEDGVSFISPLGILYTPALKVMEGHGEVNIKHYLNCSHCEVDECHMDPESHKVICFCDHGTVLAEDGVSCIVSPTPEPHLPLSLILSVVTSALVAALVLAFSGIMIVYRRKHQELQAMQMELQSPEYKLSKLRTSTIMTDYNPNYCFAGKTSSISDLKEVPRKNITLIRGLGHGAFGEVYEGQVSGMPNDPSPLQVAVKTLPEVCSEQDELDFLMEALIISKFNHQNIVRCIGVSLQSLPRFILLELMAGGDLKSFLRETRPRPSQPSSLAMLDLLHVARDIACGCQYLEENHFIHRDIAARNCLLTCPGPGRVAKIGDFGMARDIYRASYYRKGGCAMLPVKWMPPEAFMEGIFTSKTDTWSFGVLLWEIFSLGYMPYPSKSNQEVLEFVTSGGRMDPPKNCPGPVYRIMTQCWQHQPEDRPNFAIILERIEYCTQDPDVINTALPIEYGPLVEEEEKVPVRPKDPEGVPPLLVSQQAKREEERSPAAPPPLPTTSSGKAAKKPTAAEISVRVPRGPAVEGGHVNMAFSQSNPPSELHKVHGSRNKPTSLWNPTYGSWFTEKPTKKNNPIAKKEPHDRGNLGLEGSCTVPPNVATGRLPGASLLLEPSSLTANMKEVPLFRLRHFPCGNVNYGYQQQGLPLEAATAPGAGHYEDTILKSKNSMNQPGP

[3] = target: T1, ALK tyrosine kinase receptor; experiment: Induction of ALK degradation in human NCI-H3122 cells at 250 nM after 16 hrs in presence of proteasome inhibitor carfilzomib by immunoblot method; assay type: cell-based
Target sequence in this assay (Q9UM73 19-1620 limits assumed): as above

[4] = target: T1, ALK tyrosine kinase receptor; experiment: Induction of ALK degradation in human KARPAS299 cells at 250 nM after 16 hrs in presence of proteasome inhibitor carfilzomib by immunoblot method; assay type: cell-based
Target sequence in this assay (Q9UM73 19-1620 limits assumed): as above

[5] = target: T2, Aurora kinase A (Homo sapiens) (UniProt O14965); experiment: Induction of aurora A degradation in human KARPAS299 cells at 250 nM after 16 hrs in presence of proteasome inhibitor carfilzomib by immunoblot method; assay type: cell-based
T2 sequence (whole entry): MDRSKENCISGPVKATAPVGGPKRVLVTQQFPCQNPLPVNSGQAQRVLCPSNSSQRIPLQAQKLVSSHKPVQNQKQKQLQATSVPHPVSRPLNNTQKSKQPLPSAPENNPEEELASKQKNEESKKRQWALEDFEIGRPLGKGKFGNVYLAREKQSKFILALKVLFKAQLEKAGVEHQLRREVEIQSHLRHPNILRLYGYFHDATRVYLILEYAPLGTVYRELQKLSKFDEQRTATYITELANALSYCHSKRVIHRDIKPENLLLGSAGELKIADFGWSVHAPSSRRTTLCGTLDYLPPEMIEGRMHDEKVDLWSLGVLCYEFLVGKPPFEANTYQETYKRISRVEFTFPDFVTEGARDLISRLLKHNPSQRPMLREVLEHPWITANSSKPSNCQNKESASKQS

[6] = target: T1, ALK tyrosine kinase receptor; experiment: Induction of ALK degradation in human NCI-H3122 cells at 250 nM after 16 hrs in presence of […] inhibitor MLN4924 by immunoblot method; assay type: cell-based
Target sequence in this assay (Q9UM73 19-1620 limits assumed): as the sequence (Q9UM73 19-1620 limits assumed) above

[7] = target: T2, Aurora kinase A (Homo sapiens); experiment: Induction of aurora A degradation in human KARPAS299 cells at 250 nM after 16 hrs in presence of […] inhibitor MLN4924 by immunoblot method; assay type: cell-based
[8] = target: T1, ALK tyrosine kinase receptor; experiment: Induction of ALK degradation in human NCI-H3122 cells at 250 nM after 16 hrs in presence of pomalidomide by immunoblot method; assay type: cell-based
Target sequence in this assay (Q9UM73 19-1620 limits assumed): as the sequence (Q9UM73 19-1620 limits assumed) above

[9] = target: T1, ALK tyrosine kinase receptor; experiment: Induction of ALK degradation in human NCI-H3122 cells at 250 nM after 16 hrs in presence of ALK inhibitor TAE684 by immunoblot method; assay type: cell-based
Target sequence in this assay (Q9UM73 19-1620 limits assumed): as the sequence (Q9UM73 19-1620 limits assumed) above

[10] = target: T1, ALK tyrosine kinase receptor; experiment: Induction of ALK degradation in human NCI-H3122 cells at 250 nM after 16 hrs in presence of ALK inhibitor LDK378 by immunoblot method; assay type: cell-based
[11] = target: T1, ALK tyrosine kinase receptor; experiment: Induction of ALK degradation in human KARPAS299 cells at 250 nM after 16 hrs in presence of ALK inhibitor LDK378 by immunoblot method; assay type: cell-based
SH-SY5Y [12] = experiment: Antiproliferative activity against human SH-SY5Y cells after 72 hrs by CellTiter-Glo luminescent cell viability assay; assay type: functional, cell-based
Homo sapiens [13] = species: Homo sapiens; experiment: Antiproliferative activity against human CHLA20 cells after 72 hrs by CellTiter-Glo luminescent cell viability assay; assay type: functional, cell-based
Homo sapiens [14] = species: Homo sapiens; experiment: Antiproliferative activity against human CHLA20 cells after 72 hrs in presence of ABCB1 inhibitor tariquidar by CellTiter-Glo luminescent cell viability assay; assay type: functional, cell-based
SH-SY5Y [15] = experiment: Antiproliferative activity against human SH-SY5Y cells after 72 hrs in presence of ABCB1 inhibitor tariquidar by CellTiter-Glo luminescent cell viability assay; assay type: functional, cell-based
[16] = target: T1, ALK tyrosine kinase receptor; experiment: Induction of ALK degradation in human CHLA20 cells at 100 nM after 16 hrs in presence of ABCB1 shRNA by immunoblot method; assay type: cell-based
[17] = target: T1, ALK tyrosine kinase receptor; experiment: Induction of ALK degradation in human CHLA20 cells at 100 nM after 4 hrs in presence of ABCB1 inhibitor tariquidar by immunoblot method; assay type: cell-based
How it was run: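 CHLA20 cells were co-treated with 125 nM tariquidar, then treated with 100 nM compound over a time course. ALK was read by immunoblot.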

[18] = target: T2, Aurora kinase A (Homo sapiens); experiment: Induction of aurora A degradation in human Kelly cells at 100 nM after 16 hrs in presence of proteasome inhibitor carfilzomib by immunoblot method; assay type: cell-based
How it was run: (§1)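 Cells were pre-treated for 2 h with DMSO, carfilzomib, MLN4924 or pomalidomide, then treated with compound for 16 h, with immunoblot read-out. CHLA20 cells also received 125 nM tariquidar throughout.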

[19] = target: T2, Aurora kinase A (Homo sapiens); experiment: Induction of aurora A degradation in human Kelly cells at 100 nM after 16 hrs in presence of […] inhibitor MLN4924 by immunoblot method; assay type: cell-based; how it was run: as §1
[20] = target: T2, Aurora kinase A (Homo sapiens); experiment: Induction of aurora A degradation in human CHLA20 cells at 100 nM after 16 hrs in presence of […] inhibitor MLN4924 and ABCB1 inhibitor tariquidar by immunoblot method; assay type: cell-based; how it was run: as §1
[21] = target: T1, ALK tyrosine kinase receptor; experiment: Induction of ALK degradation in human Kelly cells at 100 nM after 16 hrs in presence of ALK inhibitor TAE684 by immunoblot method; assay type: cell-based
How it was run: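 Kelly cells were pre-treated for 2 h with DMSO, carfilzomib, MLN4924, pomalidomide, TAE684 or LDK378. Degrader treatment followed for 16 h, and ALK was read by immunoblot.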

[22] = target: T1, ALK tyrosine kinase receptor; experiment: Induction of ALK degradation in human Kelly cells at 100 nM after 4 hrs by immunoblot method; assay type: cell-based
How it was run: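 Kelly cells were treated with 100 nM compound for varying times and lysed at each time point. ALK levels were read by immunoblot.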

[23] = target: Tyrosine-protein kinase Fer (Homo sapiens) (UniProt P16591); experiment: Induction of FER degradation in human NCI-H3122 cells at 0.01 to 1 uM after 16 hrs by immunoblot method; assay type: cell-based
Tyrosine-protein kinase Fer (Homo sapiens), sequence (P16591 whole entry, looked up): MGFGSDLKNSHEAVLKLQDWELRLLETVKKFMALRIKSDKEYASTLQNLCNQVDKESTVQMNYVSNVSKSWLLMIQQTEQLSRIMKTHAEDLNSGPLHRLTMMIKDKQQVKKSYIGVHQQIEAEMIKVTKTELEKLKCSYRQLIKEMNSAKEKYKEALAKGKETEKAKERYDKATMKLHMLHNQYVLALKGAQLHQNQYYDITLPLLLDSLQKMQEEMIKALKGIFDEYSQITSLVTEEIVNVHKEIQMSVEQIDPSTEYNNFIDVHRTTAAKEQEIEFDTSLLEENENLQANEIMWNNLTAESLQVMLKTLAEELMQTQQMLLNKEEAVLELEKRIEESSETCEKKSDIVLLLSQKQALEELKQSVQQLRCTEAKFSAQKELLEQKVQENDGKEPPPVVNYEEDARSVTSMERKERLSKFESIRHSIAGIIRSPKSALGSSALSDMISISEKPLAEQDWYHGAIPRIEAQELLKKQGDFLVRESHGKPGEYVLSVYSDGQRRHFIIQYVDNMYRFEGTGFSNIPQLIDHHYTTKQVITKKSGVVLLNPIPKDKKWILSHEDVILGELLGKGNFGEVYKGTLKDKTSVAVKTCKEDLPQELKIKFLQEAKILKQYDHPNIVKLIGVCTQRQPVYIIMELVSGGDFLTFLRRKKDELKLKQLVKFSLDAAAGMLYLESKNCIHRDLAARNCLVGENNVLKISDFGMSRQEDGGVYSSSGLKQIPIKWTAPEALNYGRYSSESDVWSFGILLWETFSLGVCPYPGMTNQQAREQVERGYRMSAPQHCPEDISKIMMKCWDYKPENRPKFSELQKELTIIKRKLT

[24] = target: Ribosomal protein S6 kinase alpha-1 (Homo sapiens) (UniProt Q15418); experiment: Induction of RPS6KA1 degradation in human KARPAS299 cells at 0.01 to 1 uM after 16 hrs by immunoblot method; assay type: cell-based
Ribosomal protein S6 kinase alpha-1 (Homo sapiens), sequence (Q15418 whole entry): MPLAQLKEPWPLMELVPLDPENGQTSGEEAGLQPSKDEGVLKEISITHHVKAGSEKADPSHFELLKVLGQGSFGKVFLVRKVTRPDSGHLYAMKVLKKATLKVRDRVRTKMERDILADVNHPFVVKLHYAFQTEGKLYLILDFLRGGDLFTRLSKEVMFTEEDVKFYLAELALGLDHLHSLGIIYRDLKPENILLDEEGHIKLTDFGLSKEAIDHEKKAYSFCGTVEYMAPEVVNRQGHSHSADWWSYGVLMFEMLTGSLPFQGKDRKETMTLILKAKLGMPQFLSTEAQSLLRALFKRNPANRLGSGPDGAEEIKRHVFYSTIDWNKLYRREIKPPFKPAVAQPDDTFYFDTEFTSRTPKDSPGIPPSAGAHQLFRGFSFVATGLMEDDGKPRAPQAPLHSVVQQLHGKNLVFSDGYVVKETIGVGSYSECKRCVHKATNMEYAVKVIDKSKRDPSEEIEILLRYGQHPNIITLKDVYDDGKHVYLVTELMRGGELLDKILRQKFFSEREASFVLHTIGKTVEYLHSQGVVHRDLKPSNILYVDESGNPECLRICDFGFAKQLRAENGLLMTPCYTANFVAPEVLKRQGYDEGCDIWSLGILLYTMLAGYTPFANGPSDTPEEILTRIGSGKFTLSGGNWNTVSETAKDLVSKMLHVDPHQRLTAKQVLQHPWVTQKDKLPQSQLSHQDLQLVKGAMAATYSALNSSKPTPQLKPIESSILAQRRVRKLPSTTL

[25] = target: Ribosomal protein S6 kinase alpha-1 (Homo sapiens) (UniProt Q15418); experiment: Induction of RPS6KA1 degradation in human Kelly cells at 10 to 160 nM after 16 hrs by immunoblot method; assay type: cell-based
[26] = target: Ribosomal protein S6 kinase alpha-1 (Homo sapiens) (UniProt Q15418); experiment: Induction of RPS6KA1 degradation in human NCI-H3122 cells at 250 nM measured over 2 to 16 hrs by immunoblot method; assay type: cell-based
[27] = target: Focal adhesion kinase 1 (Homo sapiens) (UniProt Q05397); experiment: Induction of PTK2 degradation in human Kelly cells at 100 nM measured over 2 to 16 hrs by immunoblot method; assay type: cell-based

DC50 [1] | Activity [2] | Activity [3] | Activity [4] | Activity [5] | Activity [6] | Activity [7] | Activity [8] | Activity [9] | Activity [10] | Activity [11] | Activity [16] | Activity [17] | Activity [18] | Compound | Activity (NCI-H3122) | Activity (KARPAS-299) | Activity (SH-SY5Y [12]) | Activity (Homo sapiens [13]) | Activity (Homo sapiens [14]) | Activity (SH-SY5Y [15]) | other results
40 nM | Active | inactive | inactive | inactive | inactive | inactive | inactive | inactive | Active | inactive | Active | Active | inactive | Cc1cc(Nc2ncc(Cl)c(Nc3ccccc3S(=O)(=O)C(C)C)n2)c(OC(C)C)cc1C1CCN(CCOCCOCCNC(=O)CNc2cccc3c2C(=O)N(C2CCC(=O)NC2=O)C3=O)CC1 (stereo not drawn) | Active | Active | inactive | inactive | Active | Active | Activity [19]: inactive; Activity [20]: inactive; Activity [21]: inactive; Activity [22]: inactive; Activity [23]: Active; Activity [24]: Active; Activity [25]: Active; Activity [26]: Active; Activity [27]: Active
180 nM | Active | inactive | inactive | inactive | inactive | inactive | inactive | inactive | Active | inactive | Active | Active | inactive | COc1cc(N2CCN(CCOCCOCCNC(=O)CNc3cccc4c3C(=O)N(C3CCC(=O)NC3=O)C4=O)CC2)ccc1Nc1ncc(Cl)c(Nc2ccccc2S(=O)(=O)C(C)C)n1 (stereo not drawn) | Active | Active | inactive | inactive | Active | Active | Activity [19]: inactive; Activity [20]: inactive; Activity [21]: inactive; Activity [22]: inactive; Activity [23]: Active; Activity [24]: Active; Activity [25]: Active; Activity [26]: Active; Activity [27]: Active
